From ChEMBL document CHEMBL1125331, “6-Hydroxy-3-n-propyl-2,3,4,5-tetrahydro-1H-3-benzazepine and analogs: new centrally acting 5-HT1A receptor agonists” (J Med Chem, 1992)

Experiments:
[1] = target: T1, 5-hydroxytryptamine receptor 1A (Rattus norvegicus, UniProt P19327); assay: Inhibitory activity against 5-hydroxytryptamine 1A receptor in rats, using [3H]8-OH-DPAT as radioligand
T1 sequence (P19327 whole entry): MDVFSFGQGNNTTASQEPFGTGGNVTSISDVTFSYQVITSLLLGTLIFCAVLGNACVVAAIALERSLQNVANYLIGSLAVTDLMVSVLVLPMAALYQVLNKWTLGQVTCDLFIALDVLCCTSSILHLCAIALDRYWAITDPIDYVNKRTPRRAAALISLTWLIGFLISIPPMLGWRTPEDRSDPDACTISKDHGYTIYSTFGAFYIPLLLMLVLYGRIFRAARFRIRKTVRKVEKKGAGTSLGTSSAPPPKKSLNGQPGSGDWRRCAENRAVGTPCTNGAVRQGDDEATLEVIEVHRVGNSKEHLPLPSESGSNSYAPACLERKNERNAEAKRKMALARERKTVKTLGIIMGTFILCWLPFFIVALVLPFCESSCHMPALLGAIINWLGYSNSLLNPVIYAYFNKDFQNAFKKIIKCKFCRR
How it was run: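 Rat whole-brain membranes (minus brainstem and cerebellum) in 50 mM Tris pH 8.0 with 120 mM NaCl, 4 mM CaCl2, 4 mM MgCl2 and 10 μM pargyline. Rapid filtration, then scintillation counting. Nonspecific binding defined with 10 μM 5-HT. IC50 by semi-log plot and linear regression.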

[2] = target: D(2) dopamine receptor (Rattus norvegicus, UniProt P61169); assay: Inhibitory activity against Dopamine receptor D2 in rats using [3H]spiperone as radioligand
How it was run: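 Rat striatal membranes in 50 mM potassium phosphate buffer pH 7.4 were incubated with 0.5 nM [3H]spiperone for 10 min at 37 °C. Specific binding was defined with 10 μM 6,7-ADTN.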

[3] = tested on: Rattus norvegicus; assay: Effect evaluated in vivo on 5-HTP accumulation in limbic system at a dose 3.1 umol/kg (s.c.); type: functional
How it was run: (§1)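 Male Sprague-Dawley rats (200–300 g) were pretreated with reserpine 5 mg/kg sc 18 h before. Test compound was given sc at 5 mL/kg in neutral solution. 5-HT synthesis rate was indexed by […] 5-HTP accumulation after decarboxylase inhibition with NSD 1015, measured by HPLC-electrochemical detection. Dose-response used 4–6 dose levels, n = 4.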

[4] = tested on: Rattus norvegicus; assay: Effect evaluated in vivo on 5-HTP accumulation in limbic system at a dose 50 umol/kg (s.c.); type: functional; how it was run: as §1
[5] = tested on: Rattus norvegicus; assay: Effect evaluated in vivo on 5-HTP accumulation in limbic system at a dose 6.25 umol/kg (p.o.); type: functional
How it was run: (§2)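 Oral dosing in male Sprague-Dawley rats (200–300 g) pretreated with reserpine 5 mg/kg sc 18 h before. After decarboxylase inhibition with NSD 1015, brain 5-HTP or dopa accumulation (HPLC-electrochemical detection) indexed 5-HT synthesis, DA synthesis (limbic) or NE synthesis (hemispheres, mainly cortex).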

[6] = tested on: Rattus norvegicus; assay: Effect evaluated in vivo on NE synthesis in NE-rich hemispheres at a 0.78 dose uM/kg(sc); type: functional
How it was run: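 Rats pretreated with reserpine 5 mg/kg sc 18 h before received test compound sc at 5 mL/kg in neutral solution. After decarboxylase inhibition with NSD 1015, dopa accumulation in hemispheres (mainly cortex) was measured by HPLC-electrochemical detection as an index of NE synthesis. Dose-response used 4–6 dose levels, n = 4.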

[7] = tested on: Rattus norvegicus; assay: Effect evaluated in vivo on 5-HTP accumulation in corpus striatum at a dose 100 umol/kg (p.o.); type: functional
How it was run: (§3)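 Male Sprague-Dawley rats (200–300 g) were pretreated with reserpine 5 mg/kg sc 18 h beforehand. Test drug was given at neutral pH, 5 mL/kg. Aromatic amino acid decarboxylase was blocked with NSD 1015. 5-HTP in the dissected brain region was assayed by HPLC with electrochemical detection.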

[8] = tested on: Rattus norvegicus; assay: Effect evaluated in vivo on 5-HTP accumulation in corpus striatum at a dose 12.5 umol/kg (s.c.); type: functional; how it was run: as §3
[9] = tested on: Rattus norvegicus; assay: Effect evaluated in vivo on 5-HTP accumulation in corpus striatum at a dose 25 umol/kg (p.o.); type: functional; how it was run: as §3
[10] = tested on: Rattus norvegicus; assay: Effect evaluated in vivo on 5-HTP accumulation in corpus striatum at a dose 3.1 umol/kg (s.c.); type: functional; how it was run: as §3
[11] = tested on: Rattus norvegicus; assay: Effect evaluated in vivo on 5-HTP accumulation in corpus striatum after perioral administration; type: functional; how it was run: as §3
[12] = tested on: Rattus norvegicus; assay: Effect evaluated in vivo on 5-HTP accumulation in limbic system after perioral administration; type: functional; how it was run: as §3
[13] = tested on: Rattus norvegicus; assay: Effect evaluated in vivo on 5-HTP accumulation in limbic system after subcutaneous administration; type: functional; settings: sc; how it was run: as §3
[14] = tested on: Rattus norvegicus; assay: Effect evaluated in vivo on NE synthesis in NE-rich hemispheres after perioral administration; type: functional; how it was run: as §2
[15] = tested on: Rattus norvegicus; assay: Effect evaluated in vivo on 5-HTP accumulation in corpus striatum at a dose 50 umol/kg (s.c.); type: functional; how it was run: as §3
[16] = tested on: Rattus norvegicus; assay: Effect evaluated in vivo on 5-HTP accumulation in corpus striatum at a dose 6.25 umol/kg (p.o.); type: functional; how it was run: as §3
[17] = tested on: Rattus norvegicus; assay: Effect evaluated in vivo on 5-HTP accumulation in limbic system at a dose 0.78 umol/kg (s.c.); type: functional; how it was run: as §3
[18] = tested on: Rattus norvegicus; assay: Effect evaluated in vivo on 5-HTP accumulation in limbic system at a dose 1.56 umol/kg (p.o.); type: functional; how it was run: as §2
[19] = tested on: Rattus norvegicus; assay: Effect evaluated in vivo on 5-HTP accumulation in limbic system at a dose 100 umol/kg (p.o.); type: functional; how it was run: as §2
[20] = tested on: Rattus norvegicus; assay: Effect evaluated in vivo on 5-HTP accumulation in limbic system at a dose 12.5 umol/kg (s.c.); type: functional; how it was run: as §1
[21] = tested on: Rattus norvegicus; assay: Effect evaluated in vivo on 5-HTP accumulation in limbic system at a dose 25 umol/kg (p.o.); type: functional; how it was run: as §2
[22] = tested on: Rattus norvegicus; assay: Effect evaluated in vivo on 5-HTP accumulation in NE-rich hemispheres after subcutaneous administration; type: functional; settings: sc; how it was run: as §3
[23] = tested on: Rattus norvegicus; assay: Effect evaluated in vivo on 5-HTP accumulation in NE-rich hemispheres at a 1.56 dose uM/kg(po); type: functional; how it was run: as §3
[24] = tested on: Rattus norvegicus; assay: Effect evaluated in vivo on 5-HTP accumulation in NE-rich hemispheres at a 100 dose uM/kg(po); type: functional; how it was run: as §3
[25] = tested on: Rattus norvegicus; assay: Effect evaluated in vivo on 5-HTP accumulation in NE-rich hemispheres at a 12.5 dose uM/kg(sc); type: functional; how it was run: as §3
[26] = tested on: Rattus norvegicus; assay: Effect evaluated in vivo on 5-HTP accumulation in NE-rich hemispheres at a 25 dose uM/kg(po); type: functional; how it was run: as §3
[27] = tested on: Rattus norvegicus; assay: Effect evaluated in vivo on 5-HTP accumulation in NE-rich hemispheres at a 3.1 dose uM/kg(sc); type: functional; how it was run: as §3
[28] = tested on: Rattus norvegicus; assay: Effect evaluated in vivo on 5-HTP accumulation in NE-rich hemispheres at a 50 dose uM/kg(sc); type: functional; how it was run: as §3
[29] = tested on: Rattus norvegicus; assay: Effect evaluated in vivo on 5-HTP accumulation in NE-rich hemispheres at a 6.25d ose uM/kg(po); type: functional; how it was run: as §3
[30] = tested on: Rattus norvegicus; assay: Effect evaluated in vivo on 5-HTP accumulation in corpus striatum after subcutaneous administration; type: functional; settings: sc; how it was run: as §3
[31] = tested on: Rattus norvegicus; assay: Effect evaluated in vivo on 5-HTP accumulation in corpus striatum at a dose 0.78 umol/kg (s.c.); type: functional; how it was run: as §3
[32] = tested on: Rattus norvegicus; assay: Effect evaluated in vivo on 5-HTP accumulation in corpus striatum at a dose 1.56 umol/kg (p.o.); type: functional; how it was run: as §3
[33] = tested on: Rattus norvegicus; assay: The compound was tested in vivo for locomotor activity in rats at 50 umol/kg after subcutaneous administration; type: functional
How it was run: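 Male Sprague-Dawley rats received reserpine 5 mg/kg sc in the neck 18 h before testing. Test compound was given sc in the neck (n = 4). Rats were placed singly in photocell motility meters immediately after dosing, and counts were accumulated over 30 min (tests 9 a.m.–1 p.m.). Gross behaviour, including 5-HT syndrome, was observed throughout.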

Chain of D(2) dopamine receptor (P61169 whole entry): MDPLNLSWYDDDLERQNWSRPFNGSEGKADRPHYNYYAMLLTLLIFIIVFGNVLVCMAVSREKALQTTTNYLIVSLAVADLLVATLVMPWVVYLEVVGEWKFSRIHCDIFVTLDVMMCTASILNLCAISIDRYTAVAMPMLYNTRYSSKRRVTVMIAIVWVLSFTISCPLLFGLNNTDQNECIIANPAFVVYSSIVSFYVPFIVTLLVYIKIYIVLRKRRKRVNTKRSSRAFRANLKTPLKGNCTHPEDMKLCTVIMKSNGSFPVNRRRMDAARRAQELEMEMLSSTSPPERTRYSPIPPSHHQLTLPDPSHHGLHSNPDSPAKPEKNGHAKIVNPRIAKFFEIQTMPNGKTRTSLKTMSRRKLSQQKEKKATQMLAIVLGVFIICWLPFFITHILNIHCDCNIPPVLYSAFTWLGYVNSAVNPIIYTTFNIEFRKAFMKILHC

## CCCN1CCc2cccc(OC)c2CC1
[1]
  IC50: 0.063 µM
[2]
  IC50: 3.6 µM
[3]
  Control: 48%
[4]
  Control: 61%
[5]
  Control: 77%
[6]
  Control: 92%
[7]
  Control: 56%
[8]
  Control: 48%
[9]
  Control: 65%
[10]
  Control: 53%
[11]
  ED50: 10 µmol/kg
[12]
  ED50: 7 µmol/kg
[13]
  ED50: 1.5 µmol/kg
[14]
  ED50: 13 µmol/kg
[15]
  Control: 63%
[16]
  Control: 79%
[17]
  Control: 99%
[18]
  Control: 99%
[19]
  Control: 47%
[20]
  Control: 42%
[21]
  Control: 58%
[22]
  ED50: 1.5 µmol/kg
[23]
  Control: 101%
[24]
  Control: 53%
[25]
  Control: 48%
[26]
  Control: 58%
[27]
  Control: 47%
[28]
  Control: 58%
[29]
  Control: 84%
[30]
  ED50: 1 µmol/kg
[31]
  Control: 74%
[32]
  Control: 97%
[33]
  Locomotor activity: 197
